Assay results taken from ChEMBL document CHEMBL3751743, “Synthesis and anti-cancer screening of novel heterocyclic-(2H)-1,2,3-triazoles as potential anti-cancer agents” (Medchemcomm, 2015).

Key:
Type in all cases: functional
[1] = Cytotoxicity against human HOP62 cells after 48 hrs by SRB assay; settings: HOP-62, 48 h
Method in brief: (§1)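 NCI-60 five-dose screen: compounds in DMSO/H2O tested at 10^-4 to 10^-8 M (10-fold steps) for 48 h. Cell mass read by sulforhodamine B optical density at time zero and after exposure to compound or vehicle. GI50 is the concentration giving 50% reduction in net cell growth relative to day-0 cell numbers.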

[2] = Cytotoxicity against human HCT116 cells after 48 hrs by SRB assay; settings: HCT-116, 48 h
Method in brief: (§2)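 NCI-60 five-dose screen: compounds dissolved in DMSO/H2O, tested at five 10-fold dilutions (10^-4 to 10^-8 M) for 48 h. Growth measured by sulforhodamine B optical density at time zero and after 48 h drug or vehicle exposure. Percentage growth calculated relative to control. GI50 is the molar concentration giving 50% reduction in net cell growth versus day-0 cell numbers.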

[3] = Cytotoxicity against human HCT15 cells after 48 hrs by SRB assay; settings: HCT-15, 48 h; method in brief: as §2
[4] = Cytotoxicity against human OVCAR5 cells after 48 hrs by SRB assay; settings: OVCAR-5, 48 h; method in brief: as §2
EKVX = experiment: Cytotoxicity against human EKVX cells after 48 hrs by SRB assay; method in brief: as §1
Malme-3M = experiment: Cytotoxicity against human MALME-3M cells after 48 hrs by SRB assay; method in brief: as §1
[5] = Cytotoxicity against human SF295 cells after 48 hrs by SRB assay; settings: SF-295, 48 h; method in brief: as §2
[6] = Cytotoxicity against human SF539 cells after 48 hrs by SRB assay; settings: SF-539, 48 h; method in brief: as §2
MCF7 = experiment: Cytotoxicity against human MCF7 cells after 48 hrs by SRB assay; settings: MCF7, 48 h; method in brief: as §2
[7] = Cytotoxicity against human IGROV1 cells after 48 hrs by SRB assay; settings: IGROV-1, 48 h; method in brief: as §1
[8] = Cytotoxicity against human Caki1 cells after 48 hrs by SRB assay; settings: CAKI-1, 48 h; method in brief: as §2
[9] = Cytotoxicity against human UACC62 cells after 48 hrs by SRB assay; settings: UACC-62, 48 h
Method in brief: (§3)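 NCI-60 five-dose screen. Compounds dissolved in DMSO/H2O and tested at five 10-fold dilutions (10^-4 to 10^-8 M) for 48 h. Growth read by sulforhodamine B optical density at time zero and after 48 h of exposure to compound or vehicle. Percent growth calculated against control. GI50 is the molar concentration giving 50% reduction in net cell growth relative to cell number on day 0.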

[10] = Cytotoxicity against human NCI-ADR-RES cells after 48 hrs by SRB assay; method in brief: as §2
T47D = experiment: Cytotoxicity against human T47D cells after 48 hrs by SRB assay; method in brief: as §3
[11] = Cytotoxicity against human SF268 cells after 48 hrs by SRB assay; settings: SF-268, 48 h; method in brief: as §2
[12] = Cytotoxicity against human MOLT4 cells after 48 hrs by SRB assay; settings: MOLT-4, 48 h; method in brief: as §2
[13] = Cytotoxicity against human LOXIMVI cells after 48 hrs by SRB assay; settings: LOX IMVI; method in brief: as §2
[14] = Cytotoxicity against human SKOV3 cells after 48 hrs by SRB assay; settings: SK-OV-3, 48 h; method in brief: as §2
[15] = Cytotoxicity against human SW620 cells after 48 hrs by SRB assay; settings: SW-620, 48 h; method in brief: as §2
[16] = Cytotoxicity against human RXF393 cells after 48 hrs by SRB assay; settings: RXF 393, 48 h; method in brief: as §2
NCI-H522 = experiment: Cytotoxicity against human NCI-H522 cells after 48 hrs by SRB assay; settings: NCI-H522, 48 h; method in brief: as §2
[17] = Cytotoxicity against human RPMI8226 cells after 48 hrs by SRB assay; settings: RPMI-8226, 48 h; method in brief: as §2
[18] = Cytotoxicity against human UACC257 cells after 48 hrs by SRB assay; settings: UACC-257, 48 h; method in brief: as §3
[19] = Cytotoxicity against human OVCAR8 cells after 48 hrs by SRB assay; settings: OVCAR-8, 48 h; method in brief: as §2
[20] = Cytotoxicity against human Hs 578T cells after 48 hrs by SRB assay; method in brief: as §2
KM12 = experiment: Cytotoxicity against human KM12 cells after 48 hrs by SRB assay; settings: KM12, 48 h; method in brief: as §2
SK-MEL-2 = experiment: Cytotoxicity against human SK-MEL-2 cells after 48 hrs by SRB assay; settings: SK-MEL-2, 48 h; method in brief: as §2
SK-MEL-28 = experiment: Cytotoxicity against human SK-MEL-28 cells after 48 hrs by SRB assay; settings: SK-MEL-28, 48 h; method in brief: as §2
MDA-MB-231 = experiment: Cytotoxicity against human MDA-MB-231 cells after 48 hrs by SRB assay; settings: MDA-MB-231, 48 h; method in brief: as §2
ACHN = experiment: Cytotoxicity against human ACHN cells after 48 hrs by SRB assay; method in brief: as §2
NCI-H226 = experiment: Cytotoxicity against human NCI-H226 cells after 48 hrs by SRB assay; settings: NCI-H226, 48 h; method in brief: as §2
[21] = Cytotoxicity against human HCC2998 cells after 48 hrs by SRB assay; settings: HCC 2998, 48 h; method in brief: as §2
K562 = experiment: Cytotoxicity against human K562 cells after 48 hrs by SRB assay; settings: K562, 48 h; method in brief: as §2
[22] = Cytotoxicity against human OVCAR4 cells after 48 hrs by SRB assay; settings: OVCAR-4, 48 h; method in brief: as §2
CCRF-CEM = experiment: Cytotoxicity against human CCRF-CEM cells after 48 hrs by SRB assay; method in brief: as §2
[23] = Cytotoxicity against human PC3 cells after 48 hrs by SRB assay; settings: PC-3, 48 h; method in brief: as §2
NCI-H23 = experiment: Cytotoxicity against human NCI-H23 cells after 48 hrs by SRB assay; settings: NCI-H23, 48 h; method in brief: as §2
[24] = Cytotoxicity against human HOP92 cells after 48 hrs by SRB assay; settings: HOP-92, 48 h; method in brief: as §2
MDA-MB-468 = experiment: Cytotoxicity against human MDA-MB-468 cells after 48 hrs by SRB assay; settings: MDA-MB-468, 48 h; method in brief: as §2
SN12C = experiment: Cytotoxicity against human SN12C cells after 48 hrs by SRB assay; method in brief: as §2
[25] = Cytotoxicity against human UO31 cells after 48 hrs by SRB assay; settings: UO-31, 48 h; method in brief: as §3
HT-29 = experiment: Cytotoxicity against human HT-29 cells after 48 hrs by SRB assay; settings: HT-29, 48 h; method in brief: as §2
U-251 = experiment: Cytotoxicity against human U251 cells after 48 hrs by SRB assay; settings: U-251, 48 h; method in brief: as §3
[26] = Cytotoxicity against human BT549 cells after 48 hrs by SRB assay; settings: BT-549, 48 h; method in brief: as §2
[27] = Cytotoxicity against human SNB19 cells after 48 hrs by SRB assay; settings: SNB-19, 48 h; method in brief: as §2
A498 = experiment: Cytotoxicity against human A498 cells after 48 hrs by SRB assay; settings: A498, 48 h; method in brief: as §2
MDA-MB-435 = experiment: Cytotoxicity against human MDA-MB-435 cells after 48 hrs by SRB assay; settings: MDA-MB-435, 48 h; method in brief: as §2
[28] = Cytotoxicity against human TK10 cells after 48 hrs by SRB assay; settings: TK-10, 48 h; method in brief: as §3
[29] = Cytotoxicity against human HL-60(TB) cells after 48 hrs by SRB assay; settings: HL-60, 48 h; method in brief: as §2
NCI-H460 = experiment: Cytotoxicity against human NCI-H460 cells after 48 hrs by SRB assay; settings: NCI-H460, 48 h; method in brief: as §2
A549 = experiment: Cytotoxicity against human A549 cells after 48 hrs by SRB assay; settings: A549, 48 h; method in brief: as §2
[30] = Cytotoxicity against human DU145 cells after 48 hrs by SRB assay; settings: DU-145, 48 h; method in brief: as §2
M14 = experiment: Cytotoxicity against human M14 cells after 48 hrs by SRB assay; settings: M14, 48 h; method in brief: as §2
786-0 = experiment: Cytotoxicity against human 786-0 cells after 48 hrs by SRB assay; settings: 786-0, 48 h; method in brief: as §2
SK-MEL-5 = experiment: Cytotoxicity against human SK-MEL-5 cells after 48 hrs by SRB assay; settings: SK-MEL-5, 48 h; method in brief: as §2
[31] = Cytotoxicity against human OVCAR3 cells after 48 hrs by SRB assay; settings: OVCAR-3, 48 h; method in brief: as §2
[32] = Cytotoxicity against human COLO205 cells after 48 hrs by SRB assay; settings: COLO 205, 48 h; method in brief: as §2

`COc1ccc(-c2n[nH]nc2-c2csc3ccccc23)cc1OC` showed a GI50 [1] of 2180 nM, a GI50 [2] of 2840 nM and a GI50 [3] of 1670 nM. It also gave a GI50 [4] of 7910 nM, a GI50 (EKVX) of 3420 nM and a GI50 (Malme-3M) of 13300 nM. It also gave a GI50 [5] of 2330 nM, a GI50 [6] of 1840 nM and a GI50 (MCF7) of 1450 nM. For the same compound, the GI50 [7] was 4210 nM, the GI50 [8] was 3690 nM and the GI50 [9] was 2770 nM. For the same compound, the GI50 [10] was 2390 nM, the GI50 (T47D) was 2830 nM and the GI50 [11] was 3690 nM. It also gave a GI50 [12] of 3050 nM, a GI50 [13] of 3040 nM and a GI50 [14] of 2370 nM. The GI50 [15] was 3090 nM, the GI50 [16] was 2110 nM and the GI50 (NCI-H522) was 601 nM. The GI50 [17] was 3640 nM, the GI50 [18] was 10900 nM and the GI50 [19] was 4240 nM. The GI50 [20] was 2250 nM, the GI50 (KM12) was 2280 nM and the GI50 (SK-MEL-2) was 1440 nM. It also gave a GI50 (SK-MEL-28) of 4630 nM, a GI50 (MDA-MB-231) of 3210 nM and a GI50 (ACHN) of 3940 nM. For the same compound, the GI50 (NCI-H226) was 13200 nM, the GI50 [21] was 4210 nM and the GI50 (K562) was 516 nM. The GI50 [22] was 6330 nM, the GI50 (CCRF-CEM) was 3290 nM and the GI50 [23] was 3080 nM. For the same compound, the GI50 (NCI-H23) was 3940 nM, the GI50 [24] was 921 nM and the GI50 (MDA-MB-468) was 630 nM. The GI50 (SN12C) was 8800 nM, the GI50 [25] was 2780 nM and the GI50 (HT-29) was 2780 nM. The GI50 (U-251) was 2190 nM, the GI50 [26] was 2170 nM and the GI50 [27] was 4670 nM. For the same compound, the GI50 (A498) was 2960 nM, the GI50 (MDA-MB-435) was 337 nM and the GI50 [28] was 2980 nM. The GI50 [29] was 1700 nM, the GI50 (NCI-H460) was 3560 nM and the GI50 (A549) was 4520 nM. It also gave a GI50 [30] of 3770 nM, a GI50 (M14) of 1950 nM and a GI50 (786-0) of 3260 nM. It also gave a GI50 (SK-MEL-5) of 2830 nM, a GI50 [31] of 1940 nM and a GI50 [32] of 2820 nM.
